In PubChem BioAssay AID651723 (Broad Institute, 2012):
Where “and” joins values, the source holds several entries; their conditions need not be identical. Identical values can stand only once. In all, about 350,000 compounds went through this assay and about 740 (0.21%) were called active.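 Rule for the calls: active = every replicate reaching activation of at least 50%, whatever the mean replicate activation; inconclusive = replicates that disagree or another doubt; inactive = the rest.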 The entries come from a sample that favours actives as a whole.

Experiment: compounds raising PGC1a acetylation signal, primary screen, PGC1a modulator project, cell-based, U2OS, AlphaScreen, signal-increasing mode (AID 651723)
Settings: overnight, at 15.6 µM, active compounds read high
Procedure, shortened: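 Test system: U2OS cells expressing flag-PGC1a plus GCN5; Amount: 7000 U2OS cells per well; Compound: single test concentration per compound; Incubation: compound overnight at 37 °C, each detection step 1 h RT; Signal: AlphaScreen lysate read.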

Compound	activation
COc1ccc(-c2cc(=O)c3c(O)cc(O[C@@H]4O[C@H](CO[C@@H]5O[C@@H](C)[C@H](O)[C@@H](O)[C@H]5O)[C@@H](O)[C@H](O)[C@H]4O)cc3o2)cc1O	-49.5% (inactive)
COc1ccc(N(Cc2cc3cc(OC)ccc3[nH]c2=O)S(C)(=O)=O)cc1	69.9% (active)
Cc1nc(SCC(=O)NC2CCCC2)[nH]c(=O)c1C	-42.3% (inactive)
Cc1cc(C)cc(N(CC(=O)Nc2c(C)n(C)n(-c3ccccc3)c2=O)S(C)(=O)=O)c1	-49.5% (inactive)
Cc1noc(C)c1S(=O)(=O)N(C)C[C@H]1Oc2ccc(NS(=O)(=O)c3cccs3)cc2C(=O)N([C@H](C)CO)C[C@H]1C	-48% (inactive)
O=[N+]([O-])c1ccc(C=Nc2ccc(Cl)cc2Cl)s1	68.4% (active)
COCC(=O)Nc1ccc2c(c1)OC[C@@H](C)N(CCc1ccccc1)C[C@H](C)[C@@H](OC)CN(C)C2=O	-52.2% (inactive)
CCOC(=O)CSc1nccc(N(C)C)c1C#N	-9.86% (inactive)
COc1ccc(S(=O)(=O)N2CCN(C(=O)c3cccs3)CC2)cc1OC	-44% (inactive)
Cc1cc(C)n(-c2nc(O)cc(=O)[nH]2)n1	-36.3% (inactive)
Cc1cccc(-c2ccc(C3[C@@H]4CN(C(=O)Nc5ccc(C(F)(F)F)cc5)C[C@H]3N4)cc2)c1 (stereo not given in full)	-92.4% (inactive) and -92.8% (inactive)
CCOC(=O)c1c(NC(=O)CSc2cn(CC)c3ccccc23)sc2c1CCC2	67.2% (active)
COc1ccc(C(=O)NN(C)c2nc(-c3ccccc3)cc(C)c2S(C)(=O)=O)cc1	87.7% (active)
COCCNC(=O)CSc1nc2c(n1-c1ccccc1)CCCC2	-43.7% (inactive)
Cc1cc(C)nc(S/C=C/C(=O)c2ccccc2)n1	63.2% (active)
COc1ccc(-c2ccc(CCC(=O)O)n2NC(=O)c2ccc(C(C)(C)C)cc2)cc1	-43.5% (inactive)
Cc1cc(C(=O)N/N=C\C(Br)=C\c2ccccc2)c(C)o1	85.5% (active)
C[C@H]1CN([C@@H](C)CO)C(=O)c2cc(C#Cc3ccc(F)cc3)cnc2O[C@@H]1CN(C)C(=O)Nc1ccc(F)cc1	-44% (inactive)
CC(C)C#Cc1cnc2c(c1)C(=O)N([C@@H](C)CO)C[C@@H](C)[C@@H](CN(C)C(=O)CN1CCOCC1)O2	-58.3% (inactive)
CC1(C)CCSC(/C=C/c2ccccc2)=N1	183% (active)
CCOc1ccccc1CN1CCN(C2CCC2)CC1CCO (stereo not given)	-74.8% (inactive)
COc1ccc(C2CC(c3cccs3)=NN2c2nc(C)c(C(C)=O)s2)cc1OC (stereo not given)	83.1% (active)
Cn1c2c(c(=O)n(C)c1=O)C(c1cccc(F)c1)C(C#N)=C(N)O2 (stereo not given)	-80.9% (inactive)

Compound	activation
COc1ccc(NC(=O)C2(C)Cc3c(-c4cccc(NC(C)=O)c4)ccnc3O2)cc1 (stereo not given)	71.2% (active)
N#Cc1ccc(-c2ccc([C@@H]3[C@H]4CNC[C@@H]3N4Cc3ccc4c(c3)OCO4)cc2)cc1	-48.1% (inactive)
Cc1cc(C)c2c(-n3cccc3)c(C(=O)NNS(=O)(=O)c3ccc(F)cc3)sc2n1	132% (active)
O=C(/C=C/Sc1ncn[nH]1)c1ccc(Cl)cc1	109% (active)
Cc1cccc(C2C3=C(CCCC3=O)N=C3c4ccccc4C(=O)C32)c1 (stereo not given)	80% (active)
CC(C)CCNc1nc(N2CCCC2)c2c(c1C#N)CCN(C)C2	102% (active)
N#Cc1c(N)nc2c3c(sc(=N)c2c1N)NC(=O)CC3c1ccccc1Cl (stereo not given)	67.8% (active)
CN1CCc2c(sc3c2c(NCc2ccco2)nc2nnnn23)C1	-44.7% (inactive)
CC(=O)NC1CCN(CC(=O)Nc2nccs2)CC1	-50.3% (inactive)
O=S(=O)(NCc1ccccc1Br)c1ccccc1Br	55.2% (active)
Cc1ccc(-c2c[n+](CC(=O)Nc3ccccc3)c3n2CCC3)cc1	-43.3% (inactive)
CC/C(=N\NC(=O)c1ccccc1Cl)c1ccc(Br)s1	-82.8% (inactive)
CCOC(=O)C1=CC[C@@H](c2ccccc2)N(S(=O)(=O)c2ccc(C)cc2)[C@H]1c1ccc(CC)cc1	75.7% (active)
Cc1oc2c(c1C(=O)N1CCOCC1)C(=O)c1ccccc1C2=O	-42.9% (inactive)
O=S(=O)(O)c1nc2ccccc2n1Cc1ccc(Cl)cc1	-47.2% (inactive)
C[C@H](CO)N1C[C@H](C)[C@H](CN(C)Cc2ccc(C(=O)O)cc2)Oc2ncc(-c3ccccc3)cc2C1=O	-41.5% (inactive)
O=C(CSc1nnc(Cn2cnc3ccccc32)o1)c1ccccc1	59.8% (active)
N=C1C(c2nc3ccccc3s2)=C(O)CN1NC(=O)c1ccc([N+](=O)[O-])cc1	-100% (inactive)
CN1/C(=C\C(=O)c2oc3ccccc3c2N)C(C)(C)c2ccccc21	-86.9% (inactive)
O=C(Nc1ccc2c(c1)OCO2)N[C@H]1CC[C@H](CCNC(=O)C2CCC2)O[C@@H]1CO	-46.2% (inactive)
C=CCn1c(=NC(=O)c2ccc(S(=O)(=O)N3CCCC3)cc2)sc2cc(NC(C)=O)ccc21	-51.1% (inactive)
N#Cc1ccc(-c2ccc(C3[C@@H]4CN(S(=O)(=O)c5ccc(F)cc5)C[C@H]3N4)cc2)cc1 (stereo not given in full)	-58.1% (inactive)
